Source: ChEMBL document CHEMBL2203175, “Discovery and optimization of sulfonyl acrylonitriles as selective, covalent inhibitors of protein phosphatase methylesterase-1” (J Med Chem, 2011)
Activity calls are given as the source filed them. The rule behind the calls is not given here.

What was measured:
[1] = target: Acyl-coenzyme A thioesterase 1 (Homo sapiens) (UniProt Q86TX2); assay: Inhibition of ACOT1 binding to FP-biotin in [12C][14N]-lysine, arginine and [13C6][15N2]-lysine, arginine labeled HEK293T cells at 20 uM after 1 hr by isotopic activity-based protein profiling-MudPIT assay; assay type: cell-based; settings: HEK-293T
Outline: (§1)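 SILAC HEK 293T: light cells (12C14N-Lys/Arg) treated with compound, heavy cells (13C6 15N2-Lys/Arg) with DMSO, 1 h at 37 °C. Proteomes were mixed 1:1 (0.5 mg each) and labeled with FP-biotin (5 μM, 1 h, 25 °C), then streptavidin-enriched, digested on bead with trypsin, and run by MudPIT. Light/heavy ratios were normalized to a DMSO/DMSO control. Only SHs with ≥2 quantifiable peptides were kept; mean ± SEM across peptides.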

[2] = target: Platelet-activating factor acetylhydrolase IB subunit alpha1 (Homo sapiens) (UniProt Q15102); assay: Inhibition of PAFAH1B3 binding to FP-biotin in [12C][14N]-lysine, arginine and [13C6][15N2]-lysine, arginine labeled HEK293T cells at 20 uM after 1 hr by isotopic activity-based protein profiling-MudPIT assay; assay type: cell-based; settings: HEK-293T; outline: as §1
Chain of Platelet-activating factor acetylhydrolase IB subunit alpha1 (Homo sapiens) (Q15102 whole entry): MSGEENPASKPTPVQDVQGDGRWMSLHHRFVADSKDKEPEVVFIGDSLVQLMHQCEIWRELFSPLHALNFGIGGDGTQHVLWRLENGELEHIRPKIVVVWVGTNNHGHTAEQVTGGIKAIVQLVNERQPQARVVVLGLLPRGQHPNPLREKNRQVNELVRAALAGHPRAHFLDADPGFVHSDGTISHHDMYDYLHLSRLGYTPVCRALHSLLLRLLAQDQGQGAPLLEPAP

Chain of Acyl-coenzyme A thioesterase 1 (Homo sapiens) (Q86TX2 whole entry): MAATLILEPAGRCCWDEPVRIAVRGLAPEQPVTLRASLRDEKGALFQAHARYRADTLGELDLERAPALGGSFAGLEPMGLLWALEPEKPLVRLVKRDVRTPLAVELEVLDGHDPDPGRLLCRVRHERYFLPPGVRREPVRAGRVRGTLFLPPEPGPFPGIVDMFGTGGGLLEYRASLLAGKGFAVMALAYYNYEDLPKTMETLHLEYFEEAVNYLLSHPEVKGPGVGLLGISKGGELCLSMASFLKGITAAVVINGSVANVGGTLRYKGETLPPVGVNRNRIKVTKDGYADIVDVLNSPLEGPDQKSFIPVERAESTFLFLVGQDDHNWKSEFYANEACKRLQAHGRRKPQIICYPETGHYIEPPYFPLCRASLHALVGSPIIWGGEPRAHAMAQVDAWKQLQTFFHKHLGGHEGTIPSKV

inhibition [1]: inactive | inhibition [2]: inactive
Structure (SMILES): N#C/C(=C\c1cccn1S(=O)(=O)c1cccc([N+](=O)[O-])c1)S(=O)(=O)c1ccc(F)cc1
